Source: PubChem
Sampled rows, rich in hits. Any-hit rate of the full collection: about 0.61%.
XiGFP reactiv: activators of inactive X chromosome reactivation, primary screen, imaging, XiGFP fibroblasts, GFP high-content imaging, set 2. XiGFP mouse fibroblasts, % GFP-positive cells imaging, 3 d; cells co-treated with 5-aza-dC sensitizer; scaled so ellipticine positive control = 100%. activation, % at 7.58 µM. actives 0.055% (n = 360,000);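 active = mean normalized replicate activation at least 10% and every replicate at or above 10%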;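 also: 0% = median of on-plate neutral control wells and 100% = ellipticine 6 µM median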
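assay system = SV40-immortalized XiGFP fibroblast cells, line 68-5-11 | buffer or medium = DMEM plus 5-aza-dC sensitizer | doses = single-point pinned compound dosing | times = 3-day compound exposure, then 15 min fixation at room temperature | benchmarks = positive control ellipticine, 6 µM final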
CFTR F508del cor: F508del CFTR correction, initial screen, CFBE line, single point. CFBE cells, YFP halide quenching; stimulated with forskolin plus potentiator P3; % fluorescence drop versus neutral controls. activity (quench increase), % at 7.58 µM. actives 0.36% (n = 350,000). AID 720511, 2013;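 active = mean added fluorescence quench of at least 8% versus neutral control, with both replicates also reaching 8%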;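 also: cells transiently co-express mutant CFTR-F508del with the halide-sensitive YFP; corrector assay measuring rescue of mutant channel to the surface after 24 h compound exposure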
E-sel inducer: E-selectin induction in HUVECs, primary screen, imaging, HUVEC, immunofluorescence imaging, single point; P16581; normalized: neutral wells 0, TNF-alpha wells 100; activation, % at 7.58 µM; actives 0.37% (n = 260,000); AID 686992, 2013;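 active = mean E-selectin-positive cell signal at least 10% of the positive control, reached in at least 60% of replicates, without over 20% cell loss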
Target sequence (P16581 whole entry, looked up): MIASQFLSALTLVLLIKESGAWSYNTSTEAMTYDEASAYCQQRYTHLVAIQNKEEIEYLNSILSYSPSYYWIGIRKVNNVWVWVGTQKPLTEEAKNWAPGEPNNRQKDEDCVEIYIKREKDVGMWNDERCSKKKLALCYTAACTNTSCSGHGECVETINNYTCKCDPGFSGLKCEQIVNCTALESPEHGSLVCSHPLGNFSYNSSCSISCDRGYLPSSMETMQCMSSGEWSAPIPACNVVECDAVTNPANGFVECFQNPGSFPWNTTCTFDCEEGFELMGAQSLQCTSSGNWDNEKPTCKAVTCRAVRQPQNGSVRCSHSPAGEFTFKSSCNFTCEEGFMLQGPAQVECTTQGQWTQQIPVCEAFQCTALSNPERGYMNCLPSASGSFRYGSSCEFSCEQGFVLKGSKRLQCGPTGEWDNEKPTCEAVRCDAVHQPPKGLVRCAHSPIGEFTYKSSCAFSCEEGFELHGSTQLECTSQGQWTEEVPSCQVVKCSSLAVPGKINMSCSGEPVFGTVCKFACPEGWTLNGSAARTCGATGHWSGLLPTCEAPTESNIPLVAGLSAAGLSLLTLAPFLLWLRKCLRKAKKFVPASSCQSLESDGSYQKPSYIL
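Read-out basis: % PE-positive cells; Test system: HUVEC primary endothelial cells; Technique: immunofluorescence imaging; Dosing: single-point compound dose.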
* = called active by the depositor.

For CCCNC(=O)N(C)C[C@@H]1Oc2ncc(C3=CCCCC3)cc2C(=O)N([C@H](C)CO)C[C@@H]1C the results were XiGFP reactiv 1, CFTR F508del cor 2 and E-sel inducer 0.
N#CC1=CN(Cc2ccccc2)C=C(/C=N/Nc2ccccc2)C1 was read as XiGFP reactiv 0, CFTR F508del cor -2 and E-sel inducer -1.
O=C(NCC1CC1)[C@H]1[C@H](CO)[C@H]2Cn3c(cccc3=O)[C@@H]1N2C(=O)c1ccccc1 was read as XiGFP reactiv 0, CFTR F508del cor 0 and E-sel inducer 0.
COc1ccccc1CN1C[C@H](C)[C@@H](OC)CN(C)C(=O)c2cc(NC(C)=O)ccc2OC[C@@H]1C was read as XiGFP reactiv 0, CFTR F508del cor 1 and E-sel inducer 0.
For C[C@H]1CN([C@@H](C)CO)C(=O)Cc2cc(NC(=O)Nc3cccc4ccccc34)ccc2O[C@@H]1CN(C)Cc1ccc(-c2ccccc2)cc1 the results were XiGFP reactiv 0, CFTR F508del cor 2 and E-sel inducer 1.
`O=C(Cc1ccc(Br)cc1)NCc1ccccc1` gave XiGFP reactiv 0 and CFTR F508del cor 20*.
`COc1cc(N(C)C)ccc1C=c1c2ccccc2n2c1cc(-c1ccccc1)[n+]2C` gave XiGFP reactiv 1, CFTR F508del cor -2 and E-sel inducer 160*.
Screening COc1ccc(CN(C)Cc2nc(Cc3ccccc3Cl)no2)cc1OC returned XiGFP reactiv 33*, CFTR F508del cor 2 and E-sel inducer 0.
`CO[C@H]1CN(C)C(=O)c2ccc(NC(C)=O)cc2OC[C@@H](C)N(C(=O)CN2CCOCC2)C[C@H]1C` gave XiGFP reactiv 0, CFTR F508del cor -1 and E-sel inducer 0.
`O=C(C[C@@H]1CC[C@H]2[C@@H](COC[C@H](O)CN2Cc2ccccc2F)O1)NCc1ccccc1F` gave XiGFP reactiv 0, CFTR F508del cor 3 and E-sel inducer 0.
For CC=Cc1ccc2n(c1=O)C[C@H]1[C@H](CO)[C@@H](C(=O)NCCc3cn(C)cn3)N(C(=O)CC)[C@@H]21 (mixture of isomers) the results were XiGFP reactiv 0, CFTR F508del cor -1 and E-sel inducer 0.
`Cc1cc2nnc(SCC(=O)NCc3ccco3)n2c2ccccc12` gave XiGFP reactiv 0, CFTR F508del cor 9.8* and E-sel inducer 0.
Screening C[C@@H]1CN([C@@H](C)CO)C(=O)Cc2cc(NS(=O)(=O)c3ccc(Cl)cc3)ccc2O[C@@H]1CN(C)CC1CCCCC1 returned XiGFP reactiv 0, CFTR F508del cor 6 and E-sel inducer 19.
Screening CC(C)CCN(N=O)[C@@H](Cc1ccccc1)CN(N=O)[C@@H](Cc1ccccc1)CN(C)N=O returned XiGFP reactiv 0, CFTR F508del cor -3 and E-sel inducer 0.
Screening CC=Cc1ccc2n(c1=O)C[C@@H]1[C@@H](CO)[C@H](C(=O)NCCCN(C)C)[C@H]2N1C(=O)c1ccccc1 (mixture of isomers) returned XiGFP reactiv 0, CFTR F508del cor 0 and E-sel inducer 0.
`O=C(CN(Cc1ccccc1)S(=O)(=O)c1ccc(F)cc1)NCc1cccnc1` gave XiGFP reactiv 0 and CFTR F508del cor 9.0*.
COCC(=O)N1C[C@@H](C)[C@H](OC)CN(C)C(=O)c2cc(NC(=O)Nc3cccc(F)c3)ccc2OC[C@H]1C was read as XiGFP reactiv 0, CFTR F508del cor -1 and E-sel inducer 0.
`Cc1ccc(OCCC(=O)NNC(=O)c2ccncc2)cc1` gave XiGFP reactiv 0, CFTR F508del cor -1 and E-sel inducer 0.
CNC[C@H]1Oc2c(NC(=O)Cc3ccccc3)cccc2C(=O)N([C@H](C)CO)C[C@@H]1C was read as XiGFP reactiv -1.
For CC(=O)Nc1ccc(S(=O)(=O)N2c3ccccc3C(C)=CC2(C)C)cc1 the results were XiGFP reactiv 0, CFTR F508del cor 9.5* and E-sel inducer 1.
Screening CCN(C(=O)COC(=O)c1cc2c(s1)CCC(C)C2)c1c(N)n(Cc2ccccc2)c(=O)[nH]c1=O (centres undefined) returned XiGFP reactiv 0 and CFTR F508del cor 3.
`CN(C)c1ccc(/C=C2\CCC/C(=C\c3ccccc3)C2=O)cc1` gave XiGFP reactiv 0.
`CCNC(=O)C[C@@H]1CC[C@H]2[C@@H](COc3ccc(NC(=O)Nc4ccc(F)cc4)cc3C(=O)N2C)O1` gave XiGFP reactiv 0, CFTR F508del cor -3 and E-sel inducer 84*.
`CNC[C@H]1OCCCC[C@H](C)Oc2ccc(N(C)C)cc2C(=O)N([C@H](C)CO)C[C@@H]1C` gave XiGFP reactiv -1, CFTR F508del cor -1 and E-sel inducer 2.
